NALP1 yeast inh: inhibitors of NALP1 inflammasome in yeast; S. cerevisiae NALP1/ASC/caspase-1 growth, X-gal OD620, 72 h; inhibition, % at 10 µM; 0.61% of 280,000 active; in the data active = inhibition mostly above about 24%, no sharp cut-off; inactive = mostly below about 32%
PolyA inhibitor: inhibitors of polyadenylation in S. cerevisiae; 0.02% of 300,000 active; AID 1875; activity score, % at 12 µM; S. cerevisiae SKY197-pL101 polyadenylation reporter, beta-gal luminescence; efflux-impaired pdr1/pdr3 knockout yeast; score 100 = 6 SD above DMSO;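 active = lowest replicate activity score at least 50, where 100 means six control SD above control mean; inconclusive = lowest score under 50 but half or more replicates reach 50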;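 also: yeast exposed to compound for 9 h at 30 °C; higher score means more reporter readthrough which indicates perturbed polyadenylation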
NALP3 yeast inh: inhibitors of NALP3 inflammasome in yeast | Yeast reconstituted NLRP3/ASC/caspase-1, beta-gal luminescence, 24 h | inhibition, % at 10 µM | 0.39% of 330,000 active;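 active = inhibition of 50% or more; inactive = inhibition below 50%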;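 also: plate controls were induced DMSO wells for no effect and uninduced yeast grown without galactose for full effect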
Lmaj promast: reduces viability of Leishmania major promastigotes. inhibition, % at 10 µM. 9% of 200,000 active. resazurin fluorescence viability. AID 1063; in the data active = inhibition above about 50%;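 also: promastigotes grown with compound for 44 hours at 28 °C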
T cruzi inh: T. cruzi replication inhibition | T. cruzi beta-gal in NIH3T3, luminescence, 90 h | inhibition, % (test concentration not listed) | 1.4% of 300,000 active | AID 1885;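 active = mean inhibition across valid replicates above about 55%, limit read from the data; inconclusive = mean below that limit but half or more replicates reach it; inactive = mean below it, under half of replicates reach it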;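 also: signal also drops with host cell toxicity which is not excluded here; 0% = plate median of DMSO wells and 100% = zero luminescence signal; higher percent means less beta-gal luminescence so fewer parasites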
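Assay system: NIH/3T3 host cells with β-galactosidase reporter T. cruzi; input: 5,000 host fibroblasts per well; compound: single 50 nL compound addition per well in DMSO; timing: ≥90 h infection period, 3 h prior cell attachment; measured by: GalScreen β-gal luminescence, detergent lysis, 60 min; evaluation: percent inhibition of parasite-derived β-gal signal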
Calb FLC: C. albicans growth modulation with fluconazole. C. albicans CaCi-2 + fluconazole, Alamar Blue growth, 48 h. growth inhibition, % (no concentration beside the values). 0.57% of 300,000 active;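 active = growth inhibition above about 58% in most replicates, limit read from the data, passing the limit was not always enough; inconclusive = exactly half the replicates above a set limit; inactive = most replicates below a set limit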;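 also: all wells also contain fluconazole at 8 µg/ml as a sub-toxic cotreatment; 0% = median of DMSO wells and 100% = median of geldanamycin control wells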
* = called active by the depositor; ? = inconclusive; · = not tested or not shown. Only a selection was taken, and hits are over-represented in it overall.

SMILES	NALP1 yeast inh	PolyA inhibitor	NALP3 yeast inh	Lmaj promast	T cruzi inh	Calb FLC
O=C(Oc1cc(-c2ccccc2)no1)c1cccc(C(F)(F)F)c1	43*	-9	9	-6	-9	5
Cc1ccc(C2C3C(=O)N(c4ccc(C)cc4)C(=O)C3N3CCCN23)cc1 (configuration not stated)	·	-7	16	·	-6	-10
COC(=O)C(Cc1ccc(O)cc1)NC(=O)CCc1nc2ccccc2s1 (configuration not stated)	0	9	9	·	-12	-12
Cc1cccc(C)c1OCc1nnc(SCC(=O)Nc2ccc(N3CCOCC3)cc2)o1	-25	-5	7	·	-5	2
CCCCOC(=O)Nc1nnc(CC)s1	43*	-1	33	20	21	-13
Cc1ccc(/C=C2\SC(=O)N(CCNC(=O)C3CSC4(C)CCC(=O)N34)C2=O)cc1 (configuration not stated)	·	9	18	·	-2	-23
CCCCCCCCO	·	·	-4	·	·	·
CCN(c1ccccc1)S(=O)(=O)c1ccc(C(=O)Nc2nnc(-c3ccco3)o2)cc1	21	-19	19	99*	14	?
COC(=O)c1cc(NC(=O)c2cc(-c3ccc(Cl)cc3)oc2C(F)(F)F)ccc1N1CCOCC1	·	8	16	·	63*	2
Cn1c(=O)c2c(ncn2CC(=O)OCC(=O)Nc2ccc(F)cc2Cl)n(C)c1=O	·	·	2	·	·	·
CC(NC(=O)CCCCCCN1C(=O)c2ccccc2C1=O)c1ccc2c(c1)CCCC2 (configuration not stated)	38	82*	13	1	14	3
COC(=O)c1ccc(NC(=O)C2CC(=O)N(c3ccc(C)cc3)C2)cc1 (configuration not stated)	-3	·	4	-1	·	·
O=C(CNC(=O)c1cccc(F)c1)N/N=C/c1cccc([N+](=O)[O-])c1	21	-7	9	81*	10	-12
CC(=O)N1CCN(C(=S)c2ccc(N(C)C)cc2)CC1	-13	0	1	-8	-19	0
Cc1cccc(N/C=C/c2onc(C)c2[N+](=O)[O-])c1	15	-8	16	-3	-9	10
O=C(Nc1ccc2snnc2c1)Nc1cccc2ccccc12	3	-23	17	100*	16	-5
CCOc1ccc(N(CC(=O)NCC2CCCO2)S(=O)(=O)c2ccc(Cl)cc2)cc1 (configuration not stated)	1	-2	-3	70*	-3	-1
Cc1ccc(N/C=C2\CCCCC2=O)nc1	-26	-6	11	-4	-4	4
CCOC(=O)Nc1ccc2c(c1)N(C(=O)CN1CCN(C)CC1)c1ccccc1S2	19	-2	0	19	71*	17
N#C/C(=C\c1ccc(Sc2ccccc2)o1)c1nc2ccccc2[nH]1	28	-9	9	18	61*	-1
CC[n+]1ccc(/C=C/c2c[nH]c3ccccc23)cc1	17	11	26	·	70*	-17
COc1cccc(N2CCN(CC(=O)c3c[nH]c4ccc(OC)cc34)CC2C)c1 (configuration not stated)	-4	-6	32	73*	8	1
CC(=O)C(=Nc1ccccc1Cl)NNc1ccc(Cl)cc1	6	-4	12	93*	-6	-16
COc1ccc(/C=C/C(=O)NC(=S)NNC(=O)c2cnccn2)cc1	·	20	1	·	65*	3
Cc1ccc(NC(=S)N(CCN2CCCCC2)Cc2ccco2)cc1	32	13	3	10	-10	4
SMILES	NALP1 yeast inh	PolyA inhibitor	NALP3 yeast inh	Lmaj promast	T cruzi inh	Calb FLC
CC1CC(C)CN(C(=O)C(NS(=O)(=O)c2ccc(Br)s2)c2ccccc2)C1 (configuration not stated)	31	-9	-12	81*	19	5
COC(=O)[C@H](CC(C)C)NC(=O)Cn1cnc2c(OCc3ccccc3)ncnc21	·	·	-1	·	·	·
CC(NC(=O)COC(=O)/C=C/c1cccc(C(F)(F)F)c1)c1ccccc1 (configuration not stated)	24	0	-8	-4	-7	-9
Cc1cc(NC(=O)NC2CCCN2S(=O)(=O)c2ccc(Cl)cc2)no1 (configuration not stated)	5	3	-7	1	0	12
CCOC(=O)c1ccc(N=c2sc(C(=O)OC)cc(=O)n2-c2ccc(C(=O)OCC)cc2)cc1	33	15	9	100*	39	-4
COc1ccc(S(=O)(=O)N2CCCCCC2)cc1	-11	5	-11	-4	-21	-23
Oc1c(C(c2ccccn2)N2CCC(Cc3ccccc3)CC2)cc(Cl)c2cccnc12 (configuration not stated)	14	9	15	99*	17	105*
Cc1ccc(N(CC(=O)NN=C2CCN(C)CC2)S(=O)(=O)c2ccccc2)c(C)c1	9	-8	7	60*	-2	1
COc1ccc(OC)c(NC(=O)C2CCN(C(=O)C3CC(=O)N(c4ccc(C)cc4)C3)CC2)c1 (configuration not stated)	4	11	11	·	2	3
COc1ccc(-c2cc(=O)[nH][nH]2)cc1	-3	-7	5	76*	-20	·
Cc1ccc(-c2nn(-c3ccccc3)cc2NC(=O)CCl)cc1	14	-12	22	93*	-28	-26
O=C(NC(=S)Nc1nc2c(s1)CSc1ccccc1-2)c1ccccc1	-2	-14	35	38	15	43
CCC(C)NC(=O)C(NS(=O)(=O)c1ccc2c(c1)c(=O)n(C)c(=O)n2C)c1ccccc1 (configuration not stated)	-15	·	2	-4	·	·
Cc1cc2ccccc2n1CCNC(=O)C(C)Oc1ccccc1 (configuration not stated)	32	14	6	-2	63*	-3
S=C(Nc1ccc(Cl)cc1)N(CCCN1CCOCC1)Cc1ccco1	15	6	-3	96*	-25	4
CCOC(=O)C1(CC2CCCCO2)CCN(Cc2cc3ccccc3[nH]2)CC1 (configuration not stated)	-6	19	21	67*	5	-28
Cc1cc(C)c(NC(=O)COC(=O)Cc2ccsc2)c(C)c1	3	13	-6	-5	1	-10
CCC12C(=O)C(CC)(C(c3ccccc3)=C1c1ccccc1)[C@@H]1C(=O)N(c3ccccc3)C(=O)C12 (some centres not stated)	18	1	25	27	35	0
CC(=O)c1ccc(N2CCN(c3ncccn3)CC2)c([N+](=O)[O-])c1	21	1	23	·	-5	29
CCSc1nnc(-c2ccc(Cl)cc2)c2ccccc12	12	-6	6	3	11	?

Assay outcomes from PubChem.
